# ChEMBL document CHEMBL5058577, “EUbOPEN Chemogenomics Library 2 (Multiplex)” (2022)
# Tested on: Fibroblast
# Assay: Multiplex assay against human fibroblast
# Assay type: toxicity, cell-based
# Outline: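 With compound added, live cells were imaged on a CQ1 microscope at 37°C and 5% CO2; staining with Hoechst33342, BioTracker Green Microtubule Cytoskeleton Dye, MitoTracker Red and Annexin V Alexa Fluor 680 had been done at seeding. The CellPathfinder machine-learning gating scheme split cells into Hoechst high-intensity objects or normal cells, normal cells into healthy, pyknosed or fragmented nuclei, and pyknosed cells into mitotic or apoptotic. The tubulin, mitochondrial-mass and membrane-permeability phenotypes are per cents of healthy-nucleus cells.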
# [1] = 12 h, 1 µM, compound concentration 1 uM, replicate 1
# [2] = 12 h, 1 µM, compound concentration 1 uM, replicate 2
# [3] = 12 h, 10 µM, compound concentration 10 uM, replicate 1
# [4] = 12 h, 10 µM, compound concentration 10 uM, replicate 2
# [5] = 24 h, 1 µM, compound concentration 1 uM, replicate 1
# [6] = 24 h, 1 µM, compound concentration 1 uM, replicate 2
# [7] = 24 h, 10 µM, compound concentration 10 uM, replicate 1
# [8] = 24 h, 10 µM, compound concentration 10 uM, replicate 2
# [9] = 48 h, 1 µM, compound concentration 1 uM, replicate 1
# [10] = 48 h, 1 µM, compound concentration 1 uM, replicate 2
# [11] = 48 h, 10 µM, compound concentration 10 uM, replicate 1
# [12] = 48 h, 10 µM, compound concentration 10 uM, replicate 2
structure (smiles),measurement,setting,value
Cl.N=C(N)NC(=O)Cc1c(Cl)cccc1Cl [GUANFACINE HYDROCHLORIDE],Population Apoptotic (%),[1],44%
same,Population Fragmented Nuclei (%),[1],20%
same,Population Healthy Nuclei (%),[1],62%
same,Population Hoechst High Intensity Objects (%),[1],2%
same,Population Membrane Permeable-Phenotype (%),[1],0%
same,Population Mitochondria Different-Phenotype (%),[1],4%
same,Population Mitotic Cells (%),[1],55%
same,Population Normal (%),[1],97%
same,Population Pyknosed Nuclei (%),[1],16%
same,Population Tubulin-Different-Phenotype (%),[1],32%
same,Total Cell Count,[1],167
same,Population Apoptotic (%),[2],28%
same,Population Fragmented Nuclei (%),[2],23%
same,Population Healthy Nuclei (%),[2],45%
same,Population Membrane Permeable-Phenotype (%),[2],3%
same,Population Mitochondria Different-Phenotype (%),[2],7%
same,Population Mitotic Cells (%),[2],71%
same,Population Pyknosed Nuclei (%),[2],31%
same,Population Tubulin-Different-Phenotype (%),[2],46%
same,Total Cell Count,[2],149
same,Population Apoptotic (%),[3],66%
same,Population Fragmented Nuclei (%),[3],16%
same,Population Healthy Nuclei (%),[3],68%
same,Population Hoechst High Intensity Objects (%),[3],0%
same,Population Membrane Permeable-Phenotype (%),[3],1%
same,Population Mitochondria Different-Phenotype (%),[3],5%
same,Population Mitotic Cells (%),[3],33%
same,Population Normal (%),[3],99%
same,Population Pyknosed Nuclei (%),[3],15%
same,Population Tubulin-Different-Phenotype (%),[3],24%
same,Total Cell Count,[3],139
same,Population Apoptotic (%),[4],35%
same,Population Fragmented Nuclei (%),[4],22%
same,Population Healthy Nuclei (%),[4],47%
same,Population Hoechst High Intensity Objects (%),[4],10%
same,Population Membrane Permeable-Phenotype (%),[4],5%
same,Population Mitotic Cells (%),[4],64%
same,Population Normal (%),[4],89%
same,Population Pyknosed Nuclei (%),[4],29%
same,Population Tubulin-Different-Phenotype (%),[4],46%
same,Total Cell Count,[4],127
same,Population Apoptotic (%),[5],58%
same,Population Fragmented Nuclei (%),[5],22%
same,Population Healthy Nuclei (%),[5],62%
same,Population Hoechst High Intensity Objects (%),[5],1%
same,Population Membrane Permeable-Phenotype (%),[5],0%
same,Population Mitochondria Different-Phenotype (%),[5],5%
same,Population Mitotic Cells (%),[5],41%
same,Population Normal (%),[5],98%
same,Population Pyknosed Nuclei (%),[5],14%
same,Population Tubulin-Different-Phenotype (%),[5],26%
same,Total Cell Count,[5],169
same,Population Apoptotic (%),[6],45%
same,Population Fragmented Nuclei (%),[6],23%
same,Population Healthy Nuclei (%),[6],46%
same,Population Hoechst High Intensity Objects (%),[6],6%
same,Population Membrane Permeable-Phenotype (%),[6],12%
same,Population Mitochondria Different-Phenotype (%),[6],8%
same,Population Mitotic Cells (%),[6],54%
same,Population Normal (%),[6],93%
same,Population Pyknosed Nuclei (%),[6],30%
same,Population Tubulin-Different-Phenotype (%),[6],50%
same,Total Cell Count,[6],130
same,Population Apoptotic (%),[7],63%
same,Population Fragmented Nuclei (%),[7],17%
same,Population Healthy Nuclei (%),[7],68%
same,Population Hoechst High Intensity Objects (%),[7],1%
same,Population Membrane Permeable-Phenotype (%),[7],0%
same,Population Mitochondria Different-Phenotype (%),[7],4%
same,Population Mitotic Cells (%),[7],36%
same,Population Normal (%),[7],98%
same,Population Pyknosed Nuclei (%),[7],14%
same,Population Tubulin-Different-Phenotype (%),[7],19%
same,Total Cell Count,[7],137
same,Population Apoptotic (%),[8],25%
same,Population Fragmented Nuclei (%),[8],26%
same,Population Healthy Nuclei (%),[8],55%
same,Population Hoechst High Intensity Objects (%),[8],4%
same,Population Membrane Permeable-Phenotype (%),[8],13%
same,Population Mitochondria Different-Phenotype (%),[8],3%
same,Population Mitotic Cells (%),[8],75%
same,Population Normal (%),[8],95%
same,Population Pyknosed Nuclei (%),[8],18%
same,Population Tubulin-Different-Phenotype (%),[8],58%
same,Total Cell Count,[8],114
same,Population Apoptotic (%),[9],61%
same,Population Fragmented Nuclei (%),[9],25%
same,Population Healthy Nuclei (%),[9],63%
same,Population Hoechst High Intensity Objects (%),[9],1%
same,Population Membrane Permeable-Phenotype (%),[9],0%
same,Population Mitochondria Different-Phenotype (%),[9],6%
same,Population Mitotic Cells (%),[9],38%
same,Population Normal (%),[9],98%
same,Population Pyknosed Nuclei (%),[9],11%
same,Population Tubulin-Different-Phenotype (%),[9],32%
same,Total Cell Count,[9],162
same,Population Apoptotic (%),[10],50%
same,Population Fragmented Nuclei (%),[10],33%
same,Population Healthy Nuclei (%),[10],45%
same,Population Hoechst High Intensity Objects (%),[10],3%
same,Population Membrane Permeable-Phenotype (%),[10],4%
same,Population Mitochondria Different-Phenotype (%),[10],11%
same,Population Mitotic Cells (%),[10],50%
same,Population Normal (%),[10],96%
same,Population Pyknosed Nuclei (%),[10],21%
same,Population Tubulin-Different-Phenotype (%),[10],57%
same,Total Cell Count,[10],145
same,Population Apoptotic (%),[11],66%
same,Population Fragmented Nuclei (%),[11],22%
same,Population Healthy Nuclei (%),[11],67%
same,Population Hoechst High Intensity Objects (%),[11],1%
same,Population Membrane Permeable-Phenotype (%),[11],1%
same,Population Mitochondria Different-Phenotype (%),[11],6%
same,Population Mitotic Cells (%),[11],33%
same,Population Normal (%),[11],98%
same,Population Pyknosed Nuclei (%),[11],10%
same,Population Tubulin-Different-Phenotype (%),[11],24%
same,Total Cell Count,[11],142
same,Population Apoptotic (%),[12],45%
same,Population Fragmented Nuclei (%),[12],39%
same,Population Healthy Nuclei (%),[12],41%
same,Population Hoechst High Intensity Objects (%),[12],6%
same,Population Membrane Permeable-Phenotype (%),[12],8%
same,Population Mitochondria Different-Phenotype (%),[12],2%
same,Population Mitotic Cells (%),[12],54%
same,Population Normal (%),[12],93%
same,Population Pyknosed Nuclei (%),[12],19%
same,Population Tubulin-Different-Phenotype (%),[12],67%
same,Total Cell Count,[12],120
